From PubChem BioAssay
In the library only some 3.8% were active in any assay of this set; here they are far more common.
KCNQ1 pot = potentiates or activates the human KCNQ1 potassium channel. CHO-K1 KCNQ1, thallium flux FluxOR fluorescence; stronger effect = higher value. B-score at 10 µM. 0.35% of 310,000 active. AID 2648;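 active means fluorescence ratio B-score, a plate-corrected score, at least three library SD, with initial intensity B-score within 5 SD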
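Assay system: CHO-K1 cells stably expressing KCNQ1. Medium: assay buffer for compound exposure, DMSO matched across wells. Timing: 37 °C overnight plating, 90-min dark dye load, 20-min compound pretreatment. Signal: kinetic FluxOR fluorescence, 10 s baseline plus 110 s post-stimulus.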
KCNK3 inh = human KCNK3 channel inhibition, primary screen. CHO-KCNK3 thallium flux, FluxOR fluorescence; stronger effect = lower value. B-score at 10 µM. 0.84% of 340,000 active;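 active means B-score under library mean minus 4 SD, starting fluorescence ratio at most library mean plus 5 SD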;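 further: more negative B-score means stronger inhibition of thallium flux through KCNK3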
KCNQ1 inh = inhibitors of human KCNQ1 potassium channel; CHO-K1 KCNQ1, FluxOR thallium flux fluorescence; stronger effect = higher value; B-score at 10 µM; 1.3% of 310,000 active;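 active means compounds whose thallium flux B-score, printed positive for inhibition, exceeds three library SD while starting fluorescence stays within three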;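 further: channel opened by potassium depolarization with thallium stimulus after 20 min compound exposure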
KCNK9 block = human KCNK9 channel inhibition; Q9NPC2; HEK293 KCNK9, FluxOR thallium flux fluorescence; stronger effect = lower value; B-score at 10 µM; 1.2% of 310,000 active;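 active means ratio B-score over 3 SD below the library mean, with starting fluorescence within 5 SD of its mean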;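 further: negative B-score means less thallium flux so channel inhibition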
Kir21 inh = Kir2.1 (mouse) channel inhibition | HEK293-Kir2.1, FluxOR thallium flux fluorescence; stronger effect = lower value | AID 1672 | P35561 | 0.85% of 310,000 active | B-score at 10 µM;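 active means fluorescence ratio B-score at or below minus 3 SD of library scores, with starting-brightness B-score within 2 SD, cut at about -4.2 in these data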;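 further: channel flux triggered by added potassium and thallium sulfate stimulus; B-score of peak minus minimum fluorescence over baseline after thallium stimulus; more negative B-score means stronger Kir2.1 block with less thallium influx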
Target sequence (P35561 whole entry, looked up): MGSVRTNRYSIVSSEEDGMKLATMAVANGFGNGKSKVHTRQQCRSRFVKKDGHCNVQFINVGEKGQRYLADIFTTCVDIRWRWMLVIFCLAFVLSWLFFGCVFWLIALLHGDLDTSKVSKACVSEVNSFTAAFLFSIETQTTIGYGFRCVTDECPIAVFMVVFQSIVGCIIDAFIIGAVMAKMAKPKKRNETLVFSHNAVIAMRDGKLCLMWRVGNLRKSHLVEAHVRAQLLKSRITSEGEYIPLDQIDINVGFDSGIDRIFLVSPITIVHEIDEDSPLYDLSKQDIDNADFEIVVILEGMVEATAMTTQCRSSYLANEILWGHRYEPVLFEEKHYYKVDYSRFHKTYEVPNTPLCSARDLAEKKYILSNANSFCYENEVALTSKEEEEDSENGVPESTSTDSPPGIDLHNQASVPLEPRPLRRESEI
hERG protect = hERG (human) protection from proarrhythmic block; activation (rescue from dofetilide block), less the hit threshold, % at 10 µM; AID 1511; 0.51% of 310,000 active; CHO-hERG, FluxOR thallium flux, dofetilide IC70 present;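 active means activation above the mean of controls blocked by dofetilide plus 5 SD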;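 further: thallium influx through hERG after potassium depolarization seen as dye fluorescence rise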
KCNK3 inh conf = human KCNK3 channel inhibition, confirmation assay | shares compounds with KCNK3 inh | CHO-KCNK3 thallium flux, FluxOR fluorescence; 0% buffer, 100% carvedilol maximal block | ratio percent of control, % at 10 µM | 99% of 2,400 active | AID 651638;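 active means ratio percent of control, averaged over triplicates, above buffer control mean plus 5 SD, cut at about 64% in these data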;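 further: ratio is the fluorescence rise from min to max over baseline after thallium stimulus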
KCNK3 noninduced = counter-screen for KCNK3 inhibitors: effect in non-induced cells | 40% of 2,400 active | shares compounds with KCNK3 inh | thallium flux ratio (lower = more inhibition) at 10 µM | non-induced KCNK3 parental cells, FluxOR thallium flux; stronger effect = lower value;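 active means thallium flux ratio, averaged over three wells, more than 5 SD below the buffer control mean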;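 further: host cells are CHO cells without KCNK3 induction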
A number is an active result; n = inactive; x = no result given.

SMILES | KCNQ1 pot | KCNK3 inh | KCNQ1 inh | KCNK9 block | Kir21 inh | hERG protect | KCNK3 inh conf | KCNK3 noninduced
COc1ccc(C)cc1NC(=O)c1ccc(S(=O)(=O)N2CCCCC2)cc1 | n | -9.7 | n | n | n | n | 106 | 0.16
CCOC(=O)/C(=C\c1ccc(N2CCC(c3ccccc3)=N2)cc1)C(C)=O | x | -12 | x | x | x | x | n | n
COc1cccc(-c2nc(C(=O)NCC3CCCO3)cc3c2[nH]c2ccccc23)c1 (centres undefined) | n | -11 | n | -6.8 | n | n | 64 | 0.15
COCC1CCCN(C(=O)c2ccc3nc(Cc4cccc(Cl)c4)oc3c2)C1 (centres undefined) | n | -9.5 | n | n | n | n | 96 | n
CC1=Nc2ccccc2/C1=C/c1sc(=N)n(-c2nccs2)c1O | n | -10 | 10 | n | n | n | 175 | 0.089
CS(=O)(=O)N(CC(=O)NCCSCc1ccccc1)c1ccccc1F | n | n | n | n | n | n | x | x
CCCN1C(=O)c2cc(C(=O)NC3CCCCCC3)ccc2C1O (centres undefined) | n | -18 | n | n | n | n | 82 | n
CS(=O)(=O)N(CC(=O)NC1CC2CCC1C2)c1ccc(Oc2ccccc2)cc1 (centres undefined) | n | n | n | n | n | n | x | x
O=C(O)c1ccc(COc2ccc(Cl)cc2)o1 | n | n | n | n | n | n | x | x
COC(=O)c1c(NC(=O)CSc2nnnn2-c2ccccc2)sc2c1CCCC2 | n | -9.4 | n | n | n | n | 96 | n
CCOc1ccccc1NC1=C(Cl)C(=O)N(Cc2ccccc2)C1=O | n | -8.8 | n | n | n | n | 117 | 0.15
COC(=O)c1ccccc1NC(=O)c1ccc(COc2cc(C)cc(C)c2)o1 | n | -9.5 | n | n | n | n | 87 | n
N#CCOc1coc(CN2CCN(c3ccccc3)CC2)cc1=O | n | n | n | n | n | n | x | x
Cc1ccccc1NC(=O)c1nn(C)c(C(=O)Nc2ccccc2C)c1[N+](=O)[O-] | n | n | n | n | n | n | x | x
COC(=O)c1ccc(C)c(NC(=O)CCCN2C(=O)NC(C)(C)C2=O)c1 | x | n | x | x | x | x | x | x
C/C(=N\NC(=O)c1nn(C)c(C)c1Br)c1ccc(NC(=O)c2ccc(C)s2)cc1 | n | -8.8 | n | n | n | n | 101 | n
Cc1cccc(N(C)S(=O)(=O)c2c[nH]c3ccc([N+](=O)[O-])cc23)c1 | n | n | n | n | n | n | x | x
O=C1C2C3CCC(CC3)C2C(=O)N1c1ccccc1 (centres undefined) | n | n | n | n | n | n | x | x
CC(C)NC(=O)C(c1ccc(F)cc1)N(C(=O)CCC(=O)Nc1ccccn1)C1CCCC1 (centres undefined) | n | -13 | n | n | n | n | 89 | n
Cc1ncc(CO)c(/C=N/NC(=O)c2ccc(O)cc2)c1O | n | n | n | n | n | n | x | x
Fc1ccc(/C=C2\CCCC3=C2Nc2ncnn2C3c2ccc(F)cc2)cc1 (centres undefined) | n | -9.6 | n | n | n | n | 114 | 0.14
CC(C)c1ccc(-c2noc(C3CCCN(C(=O)c4ccc(F)cc4F)C3)n2)cc1 (centres undefined) | n | -9.8 | n | n | n | n | 134 | 0.14
CCC1(c2ccccc2)NC(=O)N(CC(=O)Nc2ccc(S(=O)(=O)NC3=NCCCCC3)cc2)C1=O (centres undefined) | n | n | n | n | n | n | x | x
CCOc1ccc(S(=O)(=O)NCCCn2ccnc2)cc1 | n | n | n | n | n | n | x | x
Cc1cc(SCC(=O)N/N=C/c2ccc(O)cc2O)nc2ccccc12 | n | -12 | n | n | n | n | 147 | 0.1
SMILES | KCNQ1 pot | KCNK3 inh | KCNQ1 inh | KCNK9 block | Kir21 inh | hERG protect | KCNK3 inh conf | KCNK3 noninduced
COc1ccc(-c2csc(NC(=O)COC(=O)C3=COCCO3)n2)cc1 | n | n | n | n | n | n | x | x
O=C1NC(=Nc2ccccc2)S/C1=C/c1cccnc1 | n | -11 | n | n | n | n | 90 | n
CC(=O)NNC(=O)c1csc(-c2csc(C)n2)n1 | n | n | n | n | n | n | x | x
CCN1N=C(c2ccccc2)Cn2c1nc1ccccc12 | n | -9.4 | n | n | n | n | 88 | n
CCn1c(C(=O)O)c(CC(=O)Nc2ccc(Br)cc2C)c2ccccc21 | n | n | n | n | n | n | x | x
CC(C)(CO)NCc1ccccc1OCC(=O)Nc1ccccc1 | n | n | n | n | n | n | x | x
OC1CCCN(c2c3c(nc4cc(-c5cccc(Cl)c5)nn24)CCC3)C1 (centres undefined) | n | -10 | n | n | n | n | 93 | n
O=C(NCCc1ccccc1)c1ccc2c(=O)[nH]c3c(C(=O)NCC4CCCO4)sc(=S)n3c2c1 (centres undefined) | n | -12 | 8 | n | n | n | 118 | n
CCn1c(=O)n(CCOC)c(=O)c2c3c(sc21)CCCC3 | n | n | n | n | n | n | x | x
CC1CCCCC12NC(=O)N(CC(=O)NNC(=O)c1ccc(Br)cc1)C2=O (centres undefined) | x | n | x | x | x | x | x | x
CC1CCN(C(=S)Nc2ccc(SC(F)F)cc2)CC1 | n | n | n | n | n | n | x | x
COc1ccc(C2CC(=O)C=C(NCCC(C)C)C2)cc1 (centres undefined) | n | -22 | n | n | n | n | 111 | n
Cc1cc(=O)oc2cc(OCC(=O)NC3(C#N)CCCCC3)c(Cl)cc12 | x | n | x | x | x | x | x | x
CSc1ccccc1NC(=O)NCCCl | n | n | n | n | n | n | x | x
Cc1ccc(-c2cc(C(=O)Nc3cccnc3)c3ccccc3n2)s1 | n | -12 | n | n | n | n | 100 | 0.13
Cc1cnc(C(=O)N2CCCC(N3CCN(c4ccccc4C)CC3)C2)cn1 (centres undefined) | n | n | n | n | n | n | x | x
CCCn1c(CN2CCN(C(=O)c3ccco3)CC2)nc2cc(S(=O)(=O)N(C)C)ccc21 | x | n | x | x | x | x | x | x
O=C(N/C=C/c1ccco1)Nc1cccc(Cl)c1 | n | -9.3 | 6 | n | n | n | 94 | 0.14
COc1ccc(S(=O)(=O)N2CCC3(CC2)OCCN3S(=O)(=O)c2cccs2)cc1OC | n | n | n | n | n | n | x | x
CCc1ccc(-c2cc(C)no2)cc1S(=O)(=O)N1CCN(c2ccccc2F)CC1 | n | -8.8 | n | n | n | n | 81 | n
COc1ccc(C(=O)OCC(=O)NC2CC2)cc1F | x | n | x | x | x | x | x | x
Cc1[nH]c2ccccc2c1CCN(Cc1cccnc1)C(=S)Nc1ccc(F)cc1 | n | -10 | n | n | n | n | 92 | 0.15
